{"data": "Measurements gathered from unrelated publications", "matrix": "plasma", "note": "Compare with care: the assays were run in different laboratories."}
{"SMILES": "c1cnc2ccc(Nc3nc(NC4CC4)c4nc[nH]c4n3)cc2c1", "species": "human", "route": "oral", "dose": "200 mg/m²", "notes": "patients", "measurement": "Vd/F", "result": "267 L"}
{"SMILES": "COc1cc(C(=O)NC2CCN(C)CC2)c(F)cc1Nc1ncc(C(F)(F)F)c(Oc2cccc3c2C(=O)N(C)C3)n1", "species": "human", "route": "oral", "dose": "25 mg", "notes": "single dose, patients", "measurement": "Vd/F", "result": "331 L"}
{"SMILES": "Cc1cc(Nc2cc(N3CCN(C)CC3)nc(/C=C/c3ccccc3)n2)n[nH]1", "species": "human", "route": "oral", "dose": "350 mg/m²", "notes": "patients", "measurement": "Vd/F", "result": "2340 L"}
{"SMILES": "CC(C)(Sc1ccncc1-c1ccc(C#N)c2ccccc12)C(=O)O", "species": "male human", "route": "oral", "dose": "5 mg", "notes": "single dose, fasted, healthy volunteers", "measurement": "Vd/F", "result": "419 L"}
{"SMILES": "COc1ccc([C@@H]2CN(C(=O)[C@@H](O)CO)C[C@@]2(C)[C@@H](C)O)cc1OC1CN(c2ccc(C)cn2)C1", "species": "human", "route": "oral", "dose": "40 mg", "notes": "single dose, healthy volunteers", "measurement": "Vd/F", "result": "77.7 L"}
{"SMILES": "CCNCCCNC/C=C\\CNCCCNCC", "species": "human", "route": "intravenous", "dose": "150 mg", "notes": "patients, infusion", "measurement": "Vd", "result": "1.55 L/kg"}
{"SMILES": "CO[C@H]1CC[C@H](N2C(=O)CNc3ncc(-c4ccc(C(C)(C)O)nc4)nc32)CC1", "species": "human", "route": "oral", "dose": "30 mg", "notes": "patients", "measurement": "Vd/F", "result": "195 L"}
{"SMILES": "C[C@@]1(c2cc(NC(=O)c3ccc(C#N)cn3)ccc2F)C=CSC(N)=N1", "species": "human", "route": "oral", "dose": "150 mg", "notes": "single dose", "measurement": "Vd/F", "result": "247 L"}
